From ChEMBL document CHEMBL4689842, “EUbOPEN Chemogenomics Library wave 1” (2021)
Several values for one entry are separate records, joined by “and”; a condition that tells them apart may be missing. Identical values can stand only once.

What was measured:
Assay type in all cases: toxicity, cell-based
Fibroblast [1] = assay: Multiplex assay against human fibroblast; details: 10 µM, compound concentration 10 uM
Summary of the method: (§1)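 Four dyes were applied at seeding to live cells: Hoechst33342, BioTracker Green Microtubule Cytoskeleton Dye, MitoTracker Red and Annexin V Alexa Fluor 680. Imaging after compound addition used a CQ1 microscope at 37°C and 5% CO2. CellPathfinder machine-learning gating then sorted cells into Hoechst high-intensity objects or normal cells, normal cells into healthy, pyknosed or fragmented nuclei, and pyknosed cells into mitotic or apoptotic, with tubulin, mitochondrial-mass and membrane-permeability phenotypes given as per cents of healthy-nucleus cells.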

U2OS [2] = assay: Multiplex assay against U2OS; details: human, 10 µM, compound concentration 10 uM; summary of the method: as §1
Fibroblast [3] = assay: Incucyte cell viability with human fibroblast; details: 10 µM, compound concentration 10 uM; also: filed as whole numbers so only -1 and 0 and 1 occur
HEK-293T [4] = assay: Multiplex assay against HEK293T; details: human, 10 µM, compound concentration 10 uM; summary of the method: as §1
U2OS [5] = assay: Incucyte cell viability with U2OS; details: human, 10 µM, compound concentration 10 uM; also: filed as whole numbers so only -1 and 0 and 1 occur
HEK-293T [6] = assay: Incucyte cell viability with HEK293T; details: human, 10 µM, compound concentration 10 uM; also: filed as whole numbers so only -1 and 0 and 1 occur
[7] = 0 h, replicate number 1, timepoint 0 hours
[8] = 6 h, replicate number 1, timepoint 6 hours
[9] = 12 h, replicate number 1, timepoint 12 hours
[10] = 18 h, replicate number 1, timepoint 18 hours
[11] = 24 h, replicate number 1, timepoint 24 hours

CCN1CCN(Cc2ccc(NC(=O)c3ccc(C)c(Oc4ccnc5[nH]ccc45)c3)cc2C(F)(F)F)CC1.Cl.Cl.Cl.O
Population Apoptotic (%) (Fibroblast [1]; 12 h, replicate 1): 75% and 44%
Population Fragmented Nuclei (%) (Fibroblast [1]; 12 h, replicate 1): 42% and 25%
Population Healthy Nuclei (%) (Fibroblast [1]; 12 h, replicate 1): 42% and 50%
Population Hoechst High Intensity Objects (%) (Fibroblast [1]; 12 h, replicate 1): 20%
Population Membrane Permeable-Phenotype (%) (Fibroblast [1]; 12 h, replicate 1): 6% and 2%
Population Mitochondria Different-Phenotype (%) (Fibroblast [1]; 12 h, replicate 1): 8%
Population Mitotic Cells (%) (Fibroblast [1]; 12 h, replicate 1): 25% and 55%
Population Normal (%) (Fibroblast [1]; 12 h, replicate 1): 79%
Population Pyknosed Nuclei (%) (Fibroblast [1]; 12 h, replicate 1): 14% and 25%
Population Tubulin-Different-Phenotype (%) (Fibroblast [1]; 12 h, replicate 1): 13% and 25%
Total Cell Count (Fibroblast [1]; 12 h, replicate 1): 169 and 323
Population Fragmented Nuclei (%) (Fibroblast [1]; 12 h, replicate 2): 74% and 45%
Population Healthy Nuclei (%) (Fibroblast [1]; 12 h, replicate 2): 23% and 34%
Population Hoechst High Intensity Objects (%) (Fibroblast [1]; 12 h, replicate 2): 36% and 41%
Population Membrane Permeable-Phenotype (%) (Fibroblast [1]; 12 h, replicate 2): 18% and 0%
Population Mitochondria Different-Phenotype (%) (Fibroblast [1]; 12 h, replicate 2): 0% and 12%
Population Mitotic Cells (%) (Fibroblast [1]; 12 h, replicate 2): 100% and 44%
Population Normal (%) (Fibroblast [1]; 12 h, replicate 2): 63% and 58%
Population Tubulin-Different-Phenotype (%) (Fibroblast [1]; 12 h, replicate 2): 18% and 37%
Total Cell Count (Fibroblast [1]; 12 h, replicate 2): 74 and 79
Population Apoptotic (%) (Fibroblast [1]; 24 h, replicate 1): 76% and 41%
Population Fragmented Nuclei (%) (Fibroblast [1]; 24 h, replicate 1): 45% and 29%
Population Healthy Nuclei (%) (Fibroblast [1]; 24 h, replicate 1): 46%
Population Hoechst High Intensity Objects (%) (Fibroblast [1]; 24 h, replicate 1): 23% and 52%
Population Membrane Permeable-Phenotype (%) (Fibroblast [1]; 24 h, replicate 1): 5% and 2%
Population Mitochondria Different-Phenotype (%) (Fibroblast [1]; 24 h, replicate 1): 13% and 14%
Population Mitotic Cells (%) (Fibroblast [1]; 24 h, replicate 1): 23% and 58%
Population Normal (%) (Fibroblast [1]; 24 h, replicate 1): 76% and 47%
Population Pyknosed Nuclei (%) (Fibroblast [1]; 24 h, replicate 1): 8% and 23%
Population Tubulin-Different-Phenotype (%) (Fibroblast [1]; 24 h, replicate 1): 20% and 32%
Total Cell Count (Fibroblast [1]; 24 h, replicate 1): 210 and 306
Population Apoptotic (%) (Fibroblast [1]; 24 h, replicate 2): 50% and 30%
Population Fragmented Nuclei (%) (Fibroblast [1]; 24 h, replicate 2): 59% and 50%
Population Healthy Nuclei (%) (Fibroblast [1]; 24 h, replicate 2): 36% and 19%
Population Hoechst High Intensity Objects (%) (Fibroblast [1]; 24 h, replicate 2): 38% and 40%
Population Mitotic Cells (%) (Fibroblast [1]; 24 h, replicate 2): 50% and 69%
Population Normal (%) (Fibroblast [1]; 24 h, replicate 2): 61% and 60%
Population Tubulin-Different-Phenotype (%) (Fibroblast [1]; 24 h, replicate 2): 41% and 50%
Total Cell Count (Fibroblast [1]; 24 h, replicate 2): 76 and 70
Population Apoptotic (%) (U2OS [2]; 12 h, replicate 1): 66% and 38%
Population Healthy Nuclei (%) (U2OS [2]; 12 h, replicate 1): 34% and 87%
Population Hoechst High Intensity Objects (%) (U2OS [2]; 12 h, replicate 1): 7% and 4%
Population Membrane Permeable-Phenotype (%) (U2OS [2]; 12 h, replicate 1): 18% and 17%
Population Mitotic Cells (%) (U2OS [2]; 12 h, replicate 1): 33% and 61%
Population Normal (%) (U2OS [2]; 12 h, replicate 1): 92% and 95%
Total Cell Count (U2OS [2]; 12 h, replicate 1): 219 and 182
Population Fragmented Nuclei (%) (U2OS [2]; 12 h, replicate 2): 17% and 9%
Population Healthy Nuclei (%) (U2OS [2]; 12 h, replicate 2): 40% and 83%
Population Hoechst High Intensity Objects (%) (U2OS [2]; 12 h, replicate 2): 14% and 11%
Population Membrane Permeable-Phenotype (%) (U2OS [2]; 12 h, replicate 2): 20% and 10%
Population Mitotic Cells (%) (U2OS [2]; 12 h, replicate 2): 30% and 87%
Population Normal (%) (U2OS [2]; 12 h, replicate 2): 85% and 88%
Population Pyknosed Nuclei (%) (U2OS [2]; 12 h, replicate 2): 42%
Total Cell Count (U2OS [2]; 12 h, replicate 2): 113 and 91
Population Apoptotic (%) (U2OS [2]; 24 h, replicate 1): 37%
Population Normal (%) (U2OS [2]; 24 h, replicate 1): 79% and 98%
Population Pyknosed Nuclei (%) (U2OS [2]; 24 h, replicate 1): 10%
Population Tubulin-Different-Phenotype (%) (U2OS [2]; 24 h, replicate 1): 10%
Total Cell Count (U2OS [2]; 24 h, replicate 1): 255 and 248
Population Apoptotic (%) (U2OS [2]; 24 h, replicate 2): 90% and 58%
Population Fragmented Nuclei (%) (U2OS [2]; 24 h, replicate 2): 16% and 11%
Population Hoechst High Intensity Objects (%) (U2OS [2]; 24 h, replicate 2): 23% and 18%
Population Normal (%) (U2OS [2]; 24 h, replicate 2): 76% and 81%
Total Cell Count (U2OS [2]; 24 h, replicate 2): 133 and 117
Growth Rate (Fibroblast [3]; [7]): 0
Growth Rate (Fibroblast [3]; [8]): 1
Growth Rate (Fibroblast [3]; [9]): 0
Growth Rate (Fibroblast [3]; [10]): 0
Growth Rate (Fibroblast [3]; [11]): 0
Population Apoptotic (%) (HEK-293T [4]; 12 h, replicate 1): 19% and 50%
Population Fragmented Nuclei (%) (HEK-293T [4]; 12 h, replicate 1): 21% and 19%
Population Healthy Nuclei (%) (HEK-293T [4]; 12 h, replicate 1): 47% and 20%
Population Hoechst High Intensity Objects (%) (HEK-293T [4]; 12 h, replicate 1): 20% and 25%
Population Membrane Permeable-Phenotype (%) (HEK-293T [4]; 12 h, replicate 1): 5% and 7%
Population Mitotic Cells (%) (HEK-293T [4]; 12 h, replicate 1): 80% and 49%
Population Normal (%) (HEK-293T [4]; 12 h, replicate 1): 79% and 74%
Population Pyknosed Nuclei (%) (HEK-293T [4]; 12 h, replicate 1): 31% and 60%
Total Cell Count (HEK-293T [4]; 12 h, replicate 1): 451 and 581
Population Fragmented Nuclei (%) (HEK-293T [4]; 12 h, replicate 2): 3% and 6%
Population Healthy Nuclei (%) (HEK-293T [4]; 12 h, replicate 2): 66% and 86%
Population Hoechst High Intensity Objects (%) (HEK-293T [4]; 12 h, replicate 2): 5% and 2%
Population Membrane Permeable-Phenotype (%) (HEK-293T [4]; 12 h, replicate 2): 2% and 1%
Population Mitotic Cells (%) (HEK-293T [4]; 12 h, replicate 2): 47% and 87%
Population Normal (%) (HEK-293T [4]; 12 h, replicate 2): 94% and 97%
Total Cell Count (HEK-293T [4]; 12 h, replicate 2): 837 and 1347
Population Fragmented Nuclei (%) (HEK-293T [4]; 24 h, replicate 1): 21% and 23%
Population Healthy Nuclei (%) (HEK-293T [4]; 24 h, replicate 1): 25% and 58%
Population Hoechst High Intensity Objects (%) (HEK-293T [4]; 24 h, replicate 1): 29% and 13%
Population Membrane Permeable-Phenotype (%) (HEK-293T [4]; 24 h, replicate 1): 8% and 7%
Population Normal (%) (HEK-293T [4]; 24 h, replicate 1): 70% and 86%
Total Cell Count (HEK-293T [4]; 24 h, replicate 1): 528 and 497
Population Healthy Nuclei (%) (HEK-293T [4]; 24 h, replicate 2): 71% and 83%
Population Hoechst High Intensity Objects (%) (HEK-293T [4]; 24 h, replicate 2): 6% and 5%
Population Membrane Permeable-Phenotype (%) (HEK-293T [4]; 24 h, replicate 2): 1% and 3%
Population Mitotic Cells (%) (HEK-293T [4]; 24 h, replicate 2): 32% and 91%
Population Normal (%) (HEK-293T [4]; 24 h, replicate 2): 93% and 94%
Total Cell Count (HEK-293T [4]; 24 h, replicate 2): 779 and 2092
Growth Rate (U2OS [5]; [7]): 0
Growth Rate (U2OS [5]; [8]): 0
Growth Rate (U2OS [5]; 6 h, replicate number 2, timepoint 6 hours): 1
Growth Rate (U2OS [5]; [9]): 0
Growth Rate (U2OS [5]; [10]): 0
Growth Rate (U2OS [5]; [11]): 0
Growth Rate (HEK-293T [6]; 0 h, replicate number 2, timepoint 0 hours): 0
Growth Rate (HEK-293T [6]; [8]): 0
Growth Rate (HEK-293T [6]; [9]): 0
Growth Rate (HEK-293T [6]; [10]): 0
Growth Rate (HEK-293T [6]; [11]): 0
